From ChEMBL document CHEMBL4477233, “Discovery of novel TAOK2 inhibitor scaffolds from high-throughput screening” (Bioorg Med Chem Lett, 2016)
The source made the active and inactive calls. The calls are words filed in the database; no cut-off is given here.

What follows are compounds tested against T1, Serine/threonine-protein kinase TAO2 (Rattus norvegicus, UniProt Q9JLS3) (assay: Inhibition of rat TAOK2 (1 to 320 residues) expressed in Baculovirus/insect cell expression system assessed as remaining activity using MBP as substrate and [32P]ATP measured after 10 mins by Kinase-Glo assay).
T1 sequence (Q9JLS3 whole entry): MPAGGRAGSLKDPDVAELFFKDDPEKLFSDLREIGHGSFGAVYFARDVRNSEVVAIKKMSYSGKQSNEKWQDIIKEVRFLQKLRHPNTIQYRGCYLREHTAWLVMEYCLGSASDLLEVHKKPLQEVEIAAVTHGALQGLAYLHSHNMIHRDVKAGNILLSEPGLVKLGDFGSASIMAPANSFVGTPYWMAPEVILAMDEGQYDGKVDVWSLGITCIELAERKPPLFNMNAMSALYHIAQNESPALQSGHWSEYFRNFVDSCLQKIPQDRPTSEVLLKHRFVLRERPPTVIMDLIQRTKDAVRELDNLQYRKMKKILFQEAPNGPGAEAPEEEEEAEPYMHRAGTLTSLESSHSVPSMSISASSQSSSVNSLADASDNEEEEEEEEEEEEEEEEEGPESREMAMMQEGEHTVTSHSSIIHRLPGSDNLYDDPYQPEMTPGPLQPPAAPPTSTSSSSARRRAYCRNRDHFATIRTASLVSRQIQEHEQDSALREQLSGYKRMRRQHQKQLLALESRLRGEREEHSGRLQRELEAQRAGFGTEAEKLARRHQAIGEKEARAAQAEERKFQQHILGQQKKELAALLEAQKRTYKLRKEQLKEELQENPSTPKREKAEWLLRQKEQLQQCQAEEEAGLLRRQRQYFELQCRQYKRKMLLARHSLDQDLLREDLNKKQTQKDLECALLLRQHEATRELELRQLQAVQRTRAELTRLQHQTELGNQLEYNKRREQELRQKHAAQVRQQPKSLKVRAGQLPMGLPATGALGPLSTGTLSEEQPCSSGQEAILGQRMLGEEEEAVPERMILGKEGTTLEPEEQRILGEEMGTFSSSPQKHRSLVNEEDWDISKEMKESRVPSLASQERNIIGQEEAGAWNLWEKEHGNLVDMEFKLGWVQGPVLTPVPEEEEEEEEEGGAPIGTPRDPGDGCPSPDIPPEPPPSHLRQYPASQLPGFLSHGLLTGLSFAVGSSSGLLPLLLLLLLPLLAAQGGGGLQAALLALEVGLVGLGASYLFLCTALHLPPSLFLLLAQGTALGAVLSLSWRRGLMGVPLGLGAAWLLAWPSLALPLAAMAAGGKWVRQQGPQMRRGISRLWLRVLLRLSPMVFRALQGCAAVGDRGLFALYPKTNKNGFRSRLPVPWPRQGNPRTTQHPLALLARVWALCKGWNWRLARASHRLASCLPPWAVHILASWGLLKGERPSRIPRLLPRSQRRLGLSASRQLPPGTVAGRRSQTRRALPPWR
`CCC(=O)Nc1nc(C)c(-c2csc(Nc3ccc(NC(C)=O)cc3)n2)s1` showed an IC50 of 1900 nM.
In the case of `CCC(=O)Nc1nc(C)c(-c2csc(Nc3ccc(N(C)C)cc3)n2)s1`, the IC50 is reported as 1200 nM.
`COc1ccc(OC)c(Nc2nc(-c3sc(N)nc3C)cs2)c1` showed an IC50 of 1000 nM.
With `O=C(Nc1cccc(-c2nc3ccccc3c(=O)o2)c1)c1ccccc1Br` the IC50 was 4000 nM.
Work on `CC(=O)Nc1nc(C)c(-c2csc(Nc3cccc([N+](=O)[O-])c3)n2)s1` yielded an IC50 of 10100 nM.
`COc1ccc(Cl)cc1Nc1nc(-c2sc(NC(C)=O)nc2C)cs1` was tested, and the IC50 was 1100 nM.
`Cc1cccc(Nc2nc(-c3sc(N)nc3C)cs2)c1` gave an IC50 of 1700 nM.
With `CCC(=O)Nc1nc(C)c(-c2csc(Nc3cc(Cl)ccc3C)n2)s1` the IC50 was 1600 nM.
Work on `CCOc1ccccc1Nc1nc(-c2sc(NC(C)=O)nc2C)cs1` yielded an IC50 of 1600 nM.
Work on `O=C(NCC1COc2ccccc2O1)c1ccc2c(=O)n(Cc3ccco3)c(=S)[nH]c2c1` (stereo not drawn) yielded an IC50 of 600 nM.
Work on `CC(=O)Nc1nc(C)c(-c2csc(Nc3ccccc3)n2)s1` yielded an IC50 of 1100 nM.
`CC(=O)Nc1nc(C)c(-c2csc(Nc3ccccc3C)n2)s1` gave an IC50 of 1800 nM.
`COc1ccc(Cl)cc1Nc1nc(-c2sc(N)nc2C)cs1` gave an IC50 of 1000 to 1500 nM.
In the case of `CC(=O)Nc1nc(C)c(-c2csc(Nc3cccc(C(C)=O)c3)n2)s1`, the IC50 is reported as 12000 nM.
`CC(=O)Nc1nc(C)c(-c2csc(Nc3ccc(O)cc3)n2)s1` gave an IC50 of 3800 nM.
`CN1c2ccc(S(C)(=O)=O)cc2SC1NC(=O)/C=C/c1ccc(F)cc1` (stereo not drawn) gave an IC50 of 800 nM.
With `CCC(=O)Nc1nc(C)c(-c2csc(Nc3cccc(O)c3)n2)s1` the IC50 was 1000 nM.
In the case of `CC(=O)c1cccc(Nc2nc(-c3sc(N)nc3C)cs2)c1`, the IC50 is reported as 1400 nM.
With `CCC(=O)Nc1nc(C)c(-c2csc(Nc3ccccc3OC)n2)s1` the IC50 was 1400 nM.
`CCOc1ccccc1Nc1nc(-c2sc(NC(=O)CC)nc2C)cs1` showed an IC50 of 600 nM.
`Cc1nc(NC(=O)c2ccccc2)sc1-c1csc(Nc2ccc(S(N)(=O)=O)cc2)n1` was tested, and the IC50 was 800 nM.
With `CCC(=O)Nc1nc(C)c(-c2csc(Nc3ccc([N+](=O)[O-])cc3)n2)s1` the IC50 was 1000 nM.
Compound `CCC(=O)Nc1nc(C)c(-c2csc(Nc3cccc(C(=O)O)c3)n2)s1` has an IC50 of 1700 nM.
In the case of `CCC(=O)Nc1nc(C)c(-c2csc(Nc3ccc(S(N)(=O)=O)cc3)n2)s1`, the IC50 is reported as 1000 nM.
`CCC(=O)Nc1nc(C)c(-c2csc(Nc3cccc([N+](=O)[O-])c3)n2)s1` gave an IC50 of 1000 nM.
In the case of `CCC(=O)Nc1nc(C)c(-c2csc(Nc3ccc(N(CC)CC)cc3)n2)s1`, the IC50 is reported as 2700 nM.
`COc1ccc(O)c(/C=C2/SC(=S)NC2=O)c1` gave an IC50 of 3000 nM.
For `Cc1nc(N)sc1-c1csc(Nc2cccc([N+](=O)[O-])c2)n1`, the IC50 was 1700 nM.
In the case of `CC(=O)Nc1nc(C)c(-c2csc(Nc3cccc(C)c3)n2)s1`, the IC50 is reported as 900 nM.
`Cc1nc(N)sc1-c1csc(Nc2ccc([N+](=O)[O-])cc2)n1` was tested, and the IC50 was 1000 nM.
Compound `Cc1nc(N)sc1-c1csc(Nc2cccc(Cl)c2)n1` has an IC50 of 3100 nM.
`CN1c2ccc(S(C)(=O)=O)cc2SC1NC(=O)CC1CCC(Br)CC1` (stereo not drawn) was tested, and the IC50 was 1400 nM.
Work on `CC(=O)Nc1nc(C)c(-c2csc(Nc3ccc(Br)cc3)n2)s1` yielded an IC50 of 1000 nM.
In the case of `COc1ccccc1Nc1nc(-c2sc(NC(C)=O)nc2C)cs1`, the IC50 is reported as 2100 nM.
`Cc1nc(N)sc1-c1csc(Nc2cccc(O)c2)n1` was tested, and the IC50 was 1400 nM.
Work on `CCC(=O)Nc1nc(C)c(-c2csc(Nc3ccc(O)cc3)n2)s1` yielded an IC50 of 1600 nM.
For `Cc1cccc(NC(=S)N/N=C/c2c[nH]c3ccccc23)c1`, the IC50 was 1000 nM.
With `CN1c2ccc(S(C)(=O)=O)cc2SC1NC(=O)c1ccc(C(=O)c2ccccc2)cc1` (stereo not drawn) the IC50 was 1000 nM.
Work on `CN1c2ccc(S(C)(=O)=O)cc2SC1NC(=O)CCCc1ccccc1` (stereo not drawn) yielded an IC50 of 1700 nM.
Compound `CC(=O)Nc1nc(C)c(-c2csc(Nc3ccc(C)cc3)n2)s1` has an IC50 of 1100 nM.
`CN1c2ccc(S(C)(=O)=O)cc2SC1NC(=O)CCCOC1CCCCC1` (stereo not drawn) showed an IC50 of 1900 nM.
`CC(=O)Nc1nc(C)c(-c2csc(Nc3ccc([N+](=O)[O-])cc3)n2)s1` was tested, and the IC50 was 10000 nM.
With `Cc1nc(N)sc1-c1csc(Nc2ccc(S(N)(=O)=O)cc2)n1` the IC50 was 1400 nM.
`CCN(CC)c1ccc(Nc2nc(-c3sc(NC(C)=O)nc3C)cs2)cc1` showed an IC50 of 1700 nM.
`O=C(NCCSCc1ccccc1)c1ccc2c(=O)n(C3CCCCC3)c(=S)[nH]c2c1` was tested, and the IC50 was 1900 nM.
Work on `CC(=O)Nc1nc(C)c(-c2csc(Nc3cccc(C(=O)O)c3)n2)s1` yielded an IC50 of 1300 nM.

Each compound was assayed against T2, Serine/threonine-protein kinase TAO2 (Homo sapiens) (UniProt Q9UL54) (assay: Inhibition of TAOK2 in human U2OS cells assessed as inhibition of cellular autophagy measured as P62 accumulation at 50 uM after 24 hrs by western blot analysis).
T2 sequence (whole entry): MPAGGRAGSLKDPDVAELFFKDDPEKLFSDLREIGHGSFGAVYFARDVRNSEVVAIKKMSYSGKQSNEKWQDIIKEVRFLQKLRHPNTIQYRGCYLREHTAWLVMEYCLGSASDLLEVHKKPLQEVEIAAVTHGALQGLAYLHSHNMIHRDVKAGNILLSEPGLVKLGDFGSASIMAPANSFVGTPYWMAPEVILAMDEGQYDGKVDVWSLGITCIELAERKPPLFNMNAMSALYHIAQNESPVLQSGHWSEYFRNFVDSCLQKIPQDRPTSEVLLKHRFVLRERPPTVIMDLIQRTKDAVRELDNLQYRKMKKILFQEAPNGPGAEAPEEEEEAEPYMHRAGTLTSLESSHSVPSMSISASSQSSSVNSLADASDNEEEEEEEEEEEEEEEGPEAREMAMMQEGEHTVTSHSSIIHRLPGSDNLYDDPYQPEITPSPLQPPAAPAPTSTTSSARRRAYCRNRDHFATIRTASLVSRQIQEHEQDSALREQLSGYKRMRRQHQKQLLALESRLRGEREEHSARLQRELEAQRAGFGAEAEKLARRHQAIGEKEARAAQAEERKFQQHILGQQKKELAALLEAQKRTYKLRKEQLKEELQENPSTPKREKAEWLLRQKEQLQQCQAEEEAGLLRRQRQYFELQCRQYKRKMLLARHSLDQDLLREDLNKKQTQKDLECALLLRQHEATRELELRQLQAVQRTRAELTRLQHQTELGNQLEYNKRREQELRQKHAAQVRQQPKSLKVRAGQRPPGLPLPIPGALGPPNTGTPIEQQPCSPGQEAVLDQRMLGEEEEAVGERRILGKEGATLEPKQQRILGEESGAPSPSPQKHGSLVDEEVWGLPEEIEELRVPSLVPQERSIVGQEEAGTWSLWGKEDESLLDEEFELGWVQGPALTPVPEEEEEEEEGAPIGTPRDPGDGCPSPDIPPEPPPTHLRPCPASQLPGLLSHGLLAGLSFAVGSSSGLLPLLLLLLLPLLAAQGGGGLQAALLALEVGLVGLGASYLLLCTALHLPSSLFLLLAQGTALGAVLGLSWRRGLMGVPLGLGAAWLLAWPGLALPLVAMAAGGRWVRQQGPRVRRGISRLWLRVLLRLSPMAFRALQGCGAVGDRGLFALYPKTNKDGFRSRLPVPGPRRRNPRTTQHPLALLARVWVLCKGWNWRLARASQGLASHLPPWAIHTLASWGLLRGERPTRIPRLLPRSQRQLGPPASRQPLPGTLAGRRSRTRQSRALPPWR
Type: cell-based
How it was run: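 GFP–LC3-expressing U2OS cells were treated for 24 h with compound at 50 µM or with DMSO alone. p62 (SQSTM1) abundance was then assessed by Western blotting as a readout of autophagic degradation.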
`O=C(Nc1cccc(-c2nc3ccccc3c(=O)o2)c1)c1ccccc1Br` was tested, and the inhibition was “Active”.

These compounds were tested against T3, Serine/threonine-protein kinase TAO2 (Rattus norvegicus) (UniProt Q9JLS3) (assay: Binding affinity to rat TAOK2 (1 to 320 residues) expressed in Baculovirus/insect cell expression system assessed as change in melting temperature at 1 uM by SYPRO orange dye-based DSF analysis).
T3 sequence (whole entry): T1 sequence (Q9JLS3 whole entry)
How it was run: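 Differential scanning fluorimetry: each compound's melting-temperature shift (ΔTm, °C) was measured on the kinase protein. Compounds giving a TAOK2 ΔTm above 0.5 °C were also run against p38 and ASK1. Selectivity (ΔΔTm) was taken as the TAOK2 ΔTm minus the p38 or ASK1 ΔTm.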
With `O=C(Nc1cccc(-c2nc3ccccc3c(=O)o2)c1)c1ccccc1Br` the ΔTm was -0.6 °C.
With `COc1ccc(O)c(/C=C2/SC(=S)NC2=O)c1` the ΔTm was -0.2 °C.
`Cc1cccc(NC(=S)N/N=C/c2c[nH]c3ccccc23)c1` gave a ΔTm of 0.5 °C.

These compounds were tested against T2, Serine/threonine-protein kinase TAO2 (Homo sapiens) (assay: Inhibition of TAOK2 in human U2OS cells assessed as inhibition of cellular autophagy measured as GFP-LC3 accumulation at 50 uM after 24 hrs by flow cytometric analysis).
Type: cell-based
How it was run: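 U2OS cells stably expressing GFP–LC3 were exposed to compound at 50 µM in the medium for 24 h. GFP fluorescence was read by flow cytometry. The median value from 20,000 cells per condition was normalized to DMSO vehicle within each experiment. Data are mean + SD of >2 independent experiments, compared with vehicle by unpaired t test.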
`O=C(Nc1cccc(-c2nc3ccccc3c(=O)o2)c1)c1ccccc1Br` was tested, and the inhibition was “Active”.
`COc1ccc(O)c(/C=C2/SC(=S)NC2=O)c1` was tested, and the inhibition was “Active”.
In the case of `CO/C1=C\C(C)=C\[C@@H](C)[C@@H](O)[C@@H](C)C/C(C)=C/C=C/[C@H](OC)[C@@H]([C@@H](C)[C@@H](O)[C@H](C)[C@@]2(O)C[C@@H](O)[C@H](C)[C@@H](C(C)C)O2)OC1=O`, the inhibition is reported as “Active”.
